Measurements: ChEMBL document CHEMBL1125311, “Inhibition of human leukocyte elastase. 4. Selection of a substituted cephalosporin (L-658,758) as a topical aerosol” (J Med Chem, 1992)

Assays:
[1] = system: Cricetinae gen. sp.; assay: Compound was evaluated in vivo for inhibition of HLE-induced hemorrhage in hamster lung at 200 microg 2 hr after administration prior to HLE; type: functional, Cricetulus griseus
Outline: (§1)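 Hamster duration protocol: 200 μg/animal given intratracheally 60, 120, 180 or 240 min before IT HLE instillation; hemorrhage scored after 3 h as hemoglobin (414 nm) in saline lung lavage, relative to vehicle-treated animals; three animals per point. T50 taken as time at which 50% inhibition is still obtained.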

[2] = target: Prothrombin (Homo sapiens) (UniProt P00734); assay: Inhibitory activity against Thrombin at 10 min (48 mM conc)
Outline: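 Human thrombin was assayed colorimetrically with 0.2 mM Tosyl-Gly-Pro-Arg-p-nitroanilide as substrate. Percent inhibition was read at 10 min.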

[3] = Inhibition of elastin solubilization; type: functional
[4] = system: Cricetinae gen. sp.; assay: Inhibitory activity against Human Leukocyte Elastase by Lung Hemorrhage assay; type: functional, Cricetulus griseus
[5] = system: Cricetinae gen. sp.; assay: Compound was evaluated in vivo for inhibition of HLE-induced hemorrhage in hamster lung at 10 microg 30 min after administration prior to HLE; type: functional, Cricetulus griseus
Outline: (§2)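 Hamster, intratracheal dosing of compound (per animal) 30 min before IT instillation of 50 μg HLE (50 units in Experimental); hemorrhage read 3 h later: lungs lavaged with saline, hemoglobin in lavage measured at 414 nm. Percent inhibition from drug-treated vs vehicle-treated hemorrhage; three animals per dose and time. Titration at 100, 30, 10, 3 μg/animal gives ED50.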

[6] = organism: Homo sapiens; assay: Inhibitory activity against Complement cascade at 10 min (120 mM conc); type: functional
[7] = system: Cricetinae gen. sp.; assay: Compound was evaluated in vivo for inhibition of HLE-induced hemorrhage in hamster lung at 30 microg 30 min after administration prior to HLE; type: functional, Cricetulus griseus; outline: as §2
[8] = target: Pepsin A (Homo sapiens) (UniProt P0DJD9); assay: Inhibitory activity against Pepsin at 48 mM for 10 min
Chain of Pepsin A (Homo sapiens) (P0DJD9 63-388 limits assumed): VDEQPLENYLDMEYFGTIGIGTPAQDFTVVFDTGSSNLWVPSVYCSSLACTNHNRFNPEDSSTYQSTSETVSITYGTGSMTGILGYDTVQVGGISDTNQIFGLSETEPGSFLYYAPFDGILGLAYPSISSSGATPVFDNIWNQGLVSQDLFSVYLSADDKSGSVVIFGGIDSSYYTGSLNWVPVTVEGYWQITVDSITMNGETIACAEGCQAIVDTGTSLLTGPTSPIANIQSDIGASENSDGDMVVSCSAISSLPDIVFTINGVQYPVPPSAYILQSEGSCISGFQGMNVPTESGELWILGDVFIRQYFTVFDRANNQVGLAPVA
Outline: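 Pepsin activity was tracked at 310 nm as hydrolysis of 1 mM Phe-Gly-His-p-NO2-Phe-Phe-Ala-OMe in 0.04 M formate buffer at pH 4.0. Percent inhibition was read at 10 min.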

[9] = organism: Rattus norvegicus; assay: Inhibition of lung hemorrhage caused by elastase in an acute reverse passive Arthus reaction in rat at 250 ug/animal (ED50=55 ug); type: functional
[10] = system: Cricetinae gen. sp.; assay: Inhibition of lung hemorrhage at 200 ug/animal; type: functional, Cricetulus griseus; outline: as §1
[11] = Half-life value of the compound.; type: ADME
Outline: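 Chemical stability: compound dissolved at 1 mg/mL in 0.5 M MOPS, pH 8.0, held at 25 °C in capped vial; aliquots quenched in 2% aqueous TFA and analysed by reverse-phase HPLC over one to two half-lives. Peak areas fit to first-order decay F(t)=A/2^(t/t1/2) to give t1/2.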

[12] = target: T1, Papain (Carica papaya) (UniProt P00784); assay: Inhibitory activity against Papain at 10 min (48 mM conc)
T1 sequence (whole entry): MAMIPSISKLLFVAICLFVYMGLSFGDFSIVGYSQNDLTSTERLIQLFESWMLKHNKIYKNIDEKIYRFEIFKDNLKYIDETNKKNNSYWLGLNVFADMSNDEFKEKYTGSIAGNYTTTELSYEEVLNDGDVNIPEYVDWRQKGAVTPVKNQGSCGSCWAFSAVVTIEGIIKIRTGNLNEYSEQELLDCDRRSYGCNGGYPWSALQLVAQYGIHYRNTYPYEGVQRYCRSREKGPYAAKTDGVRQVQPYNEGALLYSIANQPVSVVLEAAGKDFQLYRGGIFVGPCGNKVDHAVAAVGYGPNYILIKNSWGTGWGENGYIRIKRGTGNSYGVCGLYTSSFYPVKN
Outline: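 Papain activity was read at 410 nm as p-nitroanilide release from benzoyl-Arg-p-nitroanilide, in pH 7.5 TES with 0.001 M EDTA, 0.005 M Cys and 10% DMSO. Percent inhibition was taken at 10 min.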

[13] = target: T2, Cathepsin G (Homo sapiens) (UniProt P08311); assay: Inhibitory activity against Cathepsin G at 10 min (48 mM conc)using t-Boc-Tyr-ONp as substrate
T2 sequence (whole entry): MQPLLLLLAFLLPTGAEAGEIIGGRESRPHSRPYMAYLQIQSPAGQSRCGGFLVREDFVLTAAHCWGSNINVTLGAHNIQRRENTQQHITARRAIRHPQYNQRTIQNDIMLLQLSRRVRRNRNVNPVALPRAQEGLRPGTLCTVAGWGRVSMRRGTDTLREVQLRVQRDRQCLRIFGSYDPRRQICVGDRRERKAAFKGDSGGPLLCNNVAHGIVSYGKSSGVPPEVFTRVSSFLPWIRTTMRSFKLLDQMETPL

[14] = system: Cricetinae gen. sp.; assay: Compound was evaluated in vivo for inhibition of HLE-induced hemorrhage in hamster lung at 100 microg 30 min after administration prior to HLE; type: functional, Cricetulus griseus; outline: as §2
[15] = Partion ratio of the compound; type: ADME
[16] = target: T3, Neutrophil elastase (Homo sapiens, UniProt P08246); assay: Inhibitory activity against HLE at 10 min (48 mM conc)
T3 sequence (P08246 whole entry): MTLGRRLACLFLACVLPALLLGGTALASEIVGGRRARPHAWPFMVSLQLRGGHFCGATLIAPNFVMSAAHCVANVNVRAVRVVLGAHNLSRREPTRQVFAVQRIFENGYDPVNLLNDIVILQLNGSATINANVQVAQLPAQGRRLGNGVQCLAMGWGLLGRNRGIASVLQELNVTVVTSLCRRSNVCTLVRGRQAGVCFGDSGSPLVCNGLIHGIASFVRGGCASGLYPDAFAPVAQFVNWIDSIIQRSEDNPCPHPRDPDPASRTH

[17] = system: Cricetinae gen. sp.; assay: Inhibitory activity against Human Leukocyte Elastase by Lung Hemorrhage assay (Effective dose at 15 microg); type: functional, Cricetulus griseus
[18] = target: T4, Thermolysin (Bacillus thermoproteolyticus) (UniProt P00800); assay: Inhibitory activity against Thermolysin at 10 min (48 mM conc)
T4 sequence (whole entry): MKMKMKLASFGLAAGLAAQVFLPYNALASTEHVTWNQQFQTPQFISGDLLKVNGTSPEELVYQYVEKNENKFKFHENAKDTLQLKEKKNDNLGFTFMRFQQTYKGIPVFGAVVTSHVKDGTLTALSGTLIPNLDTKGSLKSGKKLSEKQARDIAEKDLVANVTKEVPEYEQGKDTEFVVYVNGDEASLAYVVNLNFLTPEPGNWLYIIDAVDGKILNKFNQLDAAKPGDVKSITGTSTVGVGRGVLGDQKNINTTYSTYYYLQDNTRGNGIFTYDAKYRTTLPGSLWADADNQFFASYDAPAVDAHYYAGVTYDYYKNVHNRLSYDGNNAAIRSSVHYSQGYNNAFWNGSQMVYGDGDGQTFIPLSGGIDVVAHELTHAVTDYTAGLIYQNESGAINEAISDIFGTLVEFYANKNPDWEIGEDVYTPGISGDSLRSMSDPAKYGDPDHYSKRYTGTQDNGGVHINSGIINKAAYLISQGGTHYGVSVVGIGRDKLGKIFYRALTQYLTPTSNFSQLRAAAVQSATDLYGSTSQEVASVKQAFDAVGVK
Outline: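 Thermolysin cleaved 0.2 mM Suc-Ala-Ala-Phe-AMC in pH 7.5 TES with excess leucine aminopeptidase. Released 7-amino-4-methylcoumarin was read by fluorescence (ex 383, em 455). Percent inhibition was taken at 10 min.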

[19] = system: Cricetinae gen. sp.; assay: Compound was evaluated in vivo for inhibition of HLE-induced hemorrhage in hamster lung at 200 microg 4 hr after administration prior to HLE; type: functional, Cricetulus griseus; outline: as §1
[20] = target: T5, Neutrophil elastase (Homo sapiens) (UniProt P08246)
T5 sequence (whole entry): T3 sequence (P08246 whole entry)

[21] = target: Plasminogen (Homo sapiens) (UniProt P00747); assay: Inhibitory activity against Plasmin at 10 min (48 mM conc) using 0.2 mM Tosyl-Gly-Pro-Arg-p-nitroanilide as substrate
Chain of Plasminogen (Homo sapiens) (P00747 97-580 limits assumed): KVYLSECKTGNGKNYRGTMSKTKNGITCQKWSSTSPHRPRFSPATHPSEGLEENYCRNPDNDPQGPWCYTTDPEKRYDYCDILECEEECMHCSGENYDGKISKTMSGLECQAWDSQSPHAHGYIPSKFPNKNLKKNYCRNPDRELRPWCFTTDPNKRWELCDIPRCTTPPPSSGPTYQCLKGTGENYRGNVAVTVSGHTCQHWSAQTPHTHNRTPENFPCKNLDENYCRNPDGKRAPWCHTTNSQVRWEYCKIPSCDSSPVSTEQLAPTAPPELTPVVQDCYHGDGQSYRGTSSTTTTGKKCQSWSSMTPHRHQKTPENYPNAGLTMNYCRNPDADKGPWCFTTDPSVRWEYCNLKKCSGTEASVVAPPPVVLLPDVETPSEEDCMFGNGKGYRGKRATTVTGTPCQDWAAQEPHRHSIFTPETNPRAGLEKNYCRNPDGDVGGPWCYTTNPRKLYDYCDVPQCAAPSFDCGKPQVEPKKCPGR
Chain of Plasminogen (Homo sapiens) (P00747 581-810 limits assumed): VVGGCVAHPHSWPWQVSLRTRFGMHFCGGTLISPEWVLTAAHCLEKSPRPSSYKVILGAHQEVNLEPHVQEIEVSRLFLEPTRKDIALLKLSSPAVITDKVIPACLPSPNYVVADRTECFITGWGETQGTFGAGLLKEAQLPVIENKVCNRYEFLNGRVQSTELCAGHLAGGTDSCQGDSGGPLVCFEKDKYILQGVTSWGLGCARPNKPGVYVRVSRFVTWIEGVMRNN
Outline: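 Human plasmin run under the same conditions as the HLE assay, with 0.2 mM Tosyl-Gly-Pro-Arg-p-nitroanilide as substrate. Inhibitor at 48 mM (so in the source). Percent inhibition read at 10 min.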

[22] = system: Cricetinae gen. sp.; assay: Compound was evaluated in vivo for inhibition of HLE-induced hemorrhage in hamster lung at 200 microg 3h after administration prior to HLE; type: functional, Cricetulus griseus; outline: as §1
[23] = organism: Homo sapiens; assay: Inhibitory activity against Clotting cascade at 10 min (240 nM conc); type: functional
Outline: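 Whole clotting cascade tested with compound at 240 nM; percent inhibition at 10 min.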

[24] = system: Cricetinae gen. sp.; assay: Compound was evaluated in vivo for inhibition of HLE-induced hemorrhage in hamster lung at 200 microg 1 hr after administration prior to HLE; type: functional, Cricetulus griseus; outline: as §1
[25] = organism: Rattus norvegicus; assay: Inhibitory activity against Human Leukocyte Elastase by Lung Hemorrhage assay (at 250 ug/animal)
[26] = system: Cricetinae gen. sp.; assay: Compound was evaluated in vivo for inhibition of HLE-induced hemorrhage in hamster lung at 10 ug 30 min after administration prior to HLE; type: functional, Cricetulus griseus; outline: as §2
[27] = system: Cricetinae gen. sp.; assay: Compound was evaluated in vivo for inhibition of HLE-induced hemorrhage in hamster lung at 30 ug 30 min after administration prior to HLE; type: functional, Cricetulus griseus; outline: as §2
[28] = system: Cricetinae gen. sp.; assay: Inhibitory activity against Human Leukocyte Elastase by Lung Hemorrhage assay (at 200 ug/animal); type: functional, Cricetulus griseus; outline: as §1
[29] = system: Cricetinae gen. sp.; assay: Inhibitory activity against Human Leukocyte Elastase by Lung Hemorrhage assay ( at 30 min); type: functional, Cricetulus griseus; outline: as §2
[30] = system: Cricetinae gen. sp.; assay: Compound was evaluated in vivo for inhibition of HLE-induced hemorrhage in hamster lung at 100 microg 30 min after administration; type: functional, Cricetulus griseus; outline: as §2
[31] = system: Cricetinae gen. sp.; assay: Compound was evaluated in vivo for inhibition of HLE-induced hemorrhage in hamster lung at 200 microg after 180 min of administration; type: functional, Cricetulus griseus; outline: as §1
[32] = system: Cricetinae gen. sp.; assay: Compound was evaluated in vivo for inhibition of HLE-induced hemorrhage in hamster lung at 10 microg 30 min after administration; type: functional, Cricetulus griseus; outline: as §2

CO[C@H]1C(=O)N2C(C(=O)N3CCC[C@H]3C(=O)O)=C(COC(C)=O)CS(=O)(=O)[C@H]12
Inhibition [1]: 97% | inhibition [2]: 0% | IC50 [3]: 500 nM | Inhibition [4]: 70% | Inhibition [5]: 77% | Inhibition [6]: 6% | Inhibition [7]: 86% | inhibition [8]: 0% | Inhibition [9]: 87% | T50 [10]: 185 min | half-life [11]: 21 h | inhibition [12]: 0% | inhibition [13]: 18% | Inhibition [14]: 93% | Partition ratio [15]: 2 | Ki [16]: 1700 nM | ED50 [17]: 30 µg | inhibition [18]: 0% | Inhibition [19]: 32% | k obs / 1 [20]: 3800 M⁻¹ s⁻¹ | inhibition [21]: 14% | Inhibition [22]: 78% | Inhibition [23]: -8% | Inhibition [24]: 99%

CO[C@H]1C(=O)N2C(C(=O)N(C)CC(=O)O)=C(CSc3nc(=O)c(=O)[nH]n3C)CS(=O)(=O)[C@H]12
Inhibition [1]: 90% | Inhibition [4]: 86% | Inhibition [25]: 82% | Inhibition [26]: 56% | half-life [11]: 22 h | Inhibition [14]: 98% | Inhibition [27]: 94% | ED50 [17]: 400 µg | T50 [28]: 180 min | Inhibition [19]: 37% | k obs / 1 [20]: 6200 M⁻¹ s⁻¹ | Inhibition [22]: 64% | ED50 [29]: 10 µg | Inhibition [24]: 94%

CO[C@H]1C(=O)N2C(C(=O)N(C)CC(=O)O)=C(COC(C)=O)CS(=O)(=O)[C@H]12
half-life [11]: 13 h | Inhibition [30]: 90% | Inhibition [31]: 54% | Inhibition [32]: 67% | k obs / 1 [20]: 300 M⁻¹ s⁻¹
